Results: paper PMC10360211 (Science (New York, N.Y.), 2022)
Entries after “also recorded” stand apart in the source; their conditions may differ. Like-named read-outs stand apart in the source and are kept apart here.

Key:
[1] = tested on: α2AAR D128^3.32 mutant receptors; type: cell-based, human
human α2AAR [2] = target: T1, human α2AAR (Homo sapiens, UniProt P08913); experiment: ebBRET-based EMTA G protein and β-arrestin coupling panel; type: cell-based
T1 sequence (P08913 1-465): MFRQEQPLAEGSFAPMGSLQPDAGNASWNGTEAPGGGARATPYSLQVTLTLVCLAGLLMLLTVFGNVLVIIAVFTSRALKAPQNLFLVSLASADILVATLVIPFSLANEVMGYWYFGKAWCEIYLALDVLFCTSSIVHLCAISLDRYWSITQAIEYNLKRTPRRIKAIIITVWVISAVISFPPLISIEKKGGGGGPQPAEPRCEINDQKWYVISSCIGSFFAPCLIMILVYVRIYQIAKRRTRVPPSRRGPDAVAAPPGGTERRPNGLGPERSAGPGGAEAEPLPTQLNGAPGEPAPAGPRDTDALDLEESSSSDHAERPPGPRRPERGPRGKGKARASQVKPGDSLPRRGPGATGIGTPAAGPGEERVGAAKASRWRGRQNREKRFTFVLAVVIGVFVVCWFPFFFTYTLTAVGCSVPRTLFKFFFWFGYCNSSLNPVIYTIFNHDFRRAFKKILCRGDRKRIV
Procedure, shortened: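 ebBRET in HEK293SL cells transfected with premixed biosensor DNA plus α2AAR using PEI (3:1). DNA was 0.57 μg, or 1 μg total for G12/13, and cells were seeded at 3.5×10^4 cells/well for 48 h. Gα activation was read as translocation of RlucII-tagged effectors (p63-RhoGEF for Gq/11, Rap1-GAP for Gi/o, PDZ-RhoGEF for G12/13) to rGFP-CAAX. β-arrestin-1/2-RlucII was also read against rGFP-CAAX. Cells sat in Tyrode HEPES 1 h, then received increasing compound concentrations 10 min at 37°C, with 1 μM Prolume purple for the final 6 min.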

human α2AAR [3] = target: T1, human α2AAR; experiment: Internalization assay with rGFP-CAAX and rGFP-FYVE biosensors; type: cell-based; details: for receptor internalization: both biosensors
mice [4] = experiment: Rotarod motor test; type: in vivo
Procedure, shortened: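 Mice were first trained three times for 5 min on an accelerating rotating rod before any compound. They were then tested 30 min after s.c. dosing, with the experimenter blind to treatment.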

[5] = target: α2AAR D128^3.32 mutant receptors (Homo sapiens, UniProt P08913, D128A); type: cell-based; details: D128^3.32A versus wild type
α2AAR D79N mutant mice = experiment: Tail flick; type: in vivo; details: tail flick 50°C, versus WT
Procedure, shortened: (§1)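 WT and α2AAR D79N mice were habituated for 1 h in cylinders and tested 30 min after s.c. dosing. The tail was immersed in a 50°C water bath to measure heat sensitivity. The experimenter was blind to treatment.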

mice [6] = experiment: Constipation assay; details: i.p.; morphine 10 mg/kg, dexmedetomidine 30 μg/kg, ‘9087 5 mg/kg; versus vehicle
mice [7] = experiment: Tail flick; type: in vivo; details: tail flick 50°C, s.c.
Procedure, shortened: as §1

[8] = tested on: spared nerve injury (SNI) mice; experiment: SNI model of neuropathic pain, mechanical; type: in vivo
Procedure, shortened: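 Spared nerve injury: under isoflurane, two of the three sciatic nerve branches were ligated and transected distally, leaving the sural nerve intact. Testing was done 7–14 days after injury. Atipamezole (2 mg/kg i.p.) was given 15 min before s.c. agonist, and testing followed 30 min after agonist. Hindpaw thresholds were measured with von Frey filaments by the up-down method, by a blinded experimenter.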

[9] = Metabolic stability in rat liver microsomes; type: in vitro ADME; details: male rat liver microsomes, 1 hour, 20 μM
Procedure, shortened: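 Pooled male Sprague Dawley rat liver microsomes (0.25 mg protein per tube) were incubated with test compound or a positive control (20 µM final). Buffer was 50 mM Tris, 5 mM MgCl2, pH 7.4. Incubation was at 37°C on a rotating carousel.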

Pharmacokinetics in mice = type: in vivo; details: 10-mg/kg i.v. and 30-mg/kg p.o.
Procedure, shortened: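 C57BL/6 mice were dosed 10 mg/kg i.v. or 30 mg/kg p.o., with vehicle-dosed groups alongside. One analogue was formulated in 20% v/v HβCD in saline. Sparse sampling used three mice per time point (one for vehicle). Blood was drawn from the orbital sinus into K3EDTA under tribromoethanol (150 mg/kg i.p.), and plasma was spun at 4000 rpm, 10 min, 4°C. Brain was homogenised in ice-cold PBS. Samples were analysed by HPLC-MS/MS; values below LLOQ were set to zero.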

human α2AAR [10] = target: T1, human α2AAR; experiment: Gαi BRET G protein activation assay; type: cell-based
Procedure, shortened: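 HEK293T cells were co-transfected with α2AAR, Gαi1-RLucII, Gβ1 and Gγ2-GFP10. After 48 h the medium was replaced with PBS and cells were stimulated with ligand for 10 min at 37°C. Coelenterazine 400a (2.5 µM final) was added 5 min before reading. BRET was taken as acceptor/donor emission (515/410 nm) and normalised to buffer (0%) and maximal norepinephrine (100%). There were 3–17 experiments, each in duplicate. Receptor surface expression was checked by anti-FLAG ELISA.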

naïve (uninjured) mice = experiment: Mechanical withdrawal thresholds in naïve mice; type: in vivo; details: 5 mg/kg s.c.
Procedure, shortened: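 Uninjured mice were habituated for 1 h in Plexiglas cylinders and tested 30 min after s.c. dosing. Hindpaw mechanical thresholds were found with von Frey filaments by the up-down method. The experimenter was blind to treatment, and animals were randomly assigned to compound or vehicle.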

human α2C = target: T2, human α2C (Homo sapiens, UniProt P18825); experiment: Radioligand binding, α2C; details: read-out: Kd of radioligand; saturation, HEK293T membranes
T2 sequence (P18825 1-462): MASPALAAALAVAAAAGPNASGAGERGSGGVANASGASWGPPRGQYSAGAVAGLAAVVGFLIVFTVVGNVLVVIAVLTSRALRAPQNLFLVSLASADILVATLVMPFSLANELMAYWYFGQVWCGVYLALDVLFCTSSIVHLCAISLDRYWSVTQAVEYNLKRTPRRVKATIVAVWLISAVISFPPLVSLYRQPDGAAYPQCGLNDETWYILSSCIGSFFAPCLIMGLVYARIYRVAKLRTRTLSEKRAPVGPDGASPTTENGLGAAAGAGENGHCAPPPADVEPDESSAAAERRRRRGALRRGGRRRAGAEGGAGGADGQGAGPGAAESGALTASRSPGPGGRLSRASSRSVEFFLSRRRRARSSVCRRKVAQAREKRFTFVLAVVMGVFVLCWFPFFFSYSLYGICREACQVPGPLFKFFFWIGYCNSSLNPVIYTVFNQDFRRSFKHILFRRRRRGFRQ

murine α2AAR = target: T3, murine α2AAR (Mus musculus, UniProt Q01338); experiment: Radioligand binding, murine α2AAR; details: read-out: Kd of radioligand; saturation, HEK293T membranes
T3 sequence (Q01338 1-465): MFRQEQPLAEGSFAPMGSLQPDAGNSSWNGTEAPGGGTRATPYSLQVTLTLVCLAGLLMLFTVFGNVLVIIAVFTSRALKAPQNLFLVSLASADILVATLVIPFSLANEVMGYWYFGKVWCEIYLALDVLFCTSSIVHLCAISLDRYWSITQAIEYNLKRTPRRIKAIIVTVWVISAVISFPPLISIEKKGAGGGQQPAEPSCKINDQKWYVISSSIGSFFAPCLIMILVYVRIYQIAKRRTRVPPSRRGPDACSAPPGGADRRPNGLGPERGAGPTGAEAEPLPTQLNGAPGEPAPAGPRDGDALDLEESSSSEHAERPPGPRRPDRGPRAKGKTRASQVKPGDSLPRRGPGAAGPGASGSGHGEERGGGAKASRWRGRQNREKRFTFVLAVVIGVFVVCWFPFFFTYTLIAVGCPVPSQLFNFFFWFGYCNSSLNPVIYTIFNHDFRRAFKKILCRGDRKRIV

human α2AAR [11] = target: T1, human α2AAR; experiment: Radioligand binding, human α2AAR; details: read-out: Kd of radioligand; saturation, HEK293T membranes
human α2BAR = target: T4, human α2BAR (Homo sapiens, UniProt P18089); experiment: Radioligand binding, human α2BAR; details: read-out: Kd of radioligand; saturation, HEK293T membranes
T4 sequence (P18089 1-450): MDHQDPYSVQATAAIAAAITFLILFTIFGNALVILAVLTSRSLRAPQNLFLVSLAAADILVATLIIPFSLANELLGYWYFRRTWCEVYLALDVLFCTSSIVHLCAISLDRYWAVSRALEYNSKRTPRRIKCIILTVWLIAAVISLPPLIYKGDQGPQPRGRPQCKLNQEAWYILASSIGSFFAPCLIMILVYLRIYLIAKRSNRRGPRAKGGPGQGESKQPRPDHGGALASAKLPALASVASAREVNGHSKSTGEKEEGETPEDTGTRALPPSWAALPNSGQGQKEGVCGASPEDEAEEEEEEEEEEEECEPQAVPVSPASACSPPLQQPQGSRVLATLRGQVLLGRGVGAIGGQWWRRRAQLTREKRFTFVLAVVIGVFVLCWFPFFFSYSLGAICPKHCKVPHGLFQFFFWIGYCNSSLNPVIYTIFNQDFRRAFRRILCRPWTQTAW

Sequence of α2AAR D128^3.32 mutant receptors (Homo sapiens, UniProt P08913, D128A) (P08913 whole entry D128A): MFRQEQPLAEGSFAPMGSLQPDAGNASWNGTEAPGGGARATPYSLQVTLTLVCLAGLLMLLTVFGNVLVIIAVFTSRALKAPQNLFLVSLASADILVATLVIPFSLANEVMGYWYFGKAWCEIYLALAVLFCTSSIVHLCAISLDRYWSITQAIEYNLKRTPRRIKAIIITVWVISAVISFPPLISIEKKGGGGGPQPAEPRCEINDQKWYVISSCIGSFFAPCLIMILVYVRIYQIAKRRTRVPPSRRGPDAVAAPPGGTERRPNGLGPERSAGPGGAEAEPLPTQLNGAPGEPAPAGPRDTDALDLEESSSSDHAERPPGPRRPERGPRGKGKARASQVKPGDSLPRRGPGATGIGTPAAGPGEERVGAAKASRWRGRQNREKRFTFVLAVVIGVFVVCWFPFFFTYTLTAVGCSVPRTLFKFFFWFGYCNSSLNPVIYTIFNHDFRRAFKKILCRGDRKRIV

NC[C@H](O)c1ccc(O)c(O)c1 [norepinephrine]
Gi activation and β-arrestin recruitment on substitutions to D128^3.32 [1]: almost complete loss
G protein and β-arrestin subtype signaling profile (human α2AAR [2]): strongly activated multiple additional G proteins and β-arrestins
receptor internalization (human α2AAR [3]): comparable responses for both biosensors

Cc1cccc([C@H](C)c2cnc[nH]2)c1C [dexmedetomidine]
motor impairment and sedation (mice [4]): complete sedation; also recorded: full sedation
motor impairment and sedation (mice [4]; listed as DEX): significant impairment and complete sedation at higher doses
Gi activation and β-arrestin recruitment on substitutions to D128^3.32 [1]: almost complete loss
Gi EC50 fold higher [5]: 170,000 fold
G protein and β-arrestin subtype signaling profile (human α2AAR [2]): strongly activated multiple additional G proteins and β-arrestins
receptor internalization (human α2AAR [3]): about half of this response
analgesia in D79N mutant mice (α2AAR D79N mutant mice): no longer induced analgesia in the mutant mice
analgesia in D79N mutant mice (α2AAR D79N mutant mice; listed as DEX): substantially decreases the analgesia

Brc1c(NC2=NCCN2)ccc2nccnc12 [brimonidine]
G protein and β-arrestin subtype signaling profile (human α2AAR [2]): strongly activated multiple additional G proteins and β-arrestins
receptor internalization (human α2AAR [3]): comparable responses for both biosensors

CN1CC[C@]23c4c5ccc(O)c4O[C@H]2[C@@H](O)C=C[C@H]3[C@H]1C5 [morphine]
analgesia in D79N mutant mice (α2AAR D79N mutant mice): does not affect; also recorded: not significantly altered by the mutation
constipation, accumulated pellets over 6 hours (mice [6]): induced constipation

Clc1ccc2cccc(Nc3ccncc3)c2c1 [PS75]
motor impairment and sedation (mice [4]): did not have an effect on the rotarod test; also recorded: do not cause sedation or motor impairment at analgesic doses
withdrawal latencies (mice [7]): increased withdrawal latencies
G protein and β-arrestin subtype signaling profile (human α2AAR [2]): preferentially activated Gi, Go, and Gz (Gi/o/z) signaling; also recorded: retained the preferential signaling through the Gi/o versus other G protein families and β-arrestins
effect of atipamezole on the agonist's effect ([8]; atipamezole 2 mg/kg i.p. 15 min before agonist): partially reversed
effect on mechanical thresholds / allodynia ([8]; s.c.): completely reversed the mechanical hypersensitivity
receptor internalization (human α2AAR [3]): negligible receptor internalization
disappearance of α2AARs from the plasma membrane (human α2AAR [3]; α2AAR-RlucII/rGFP-CAAX biosensor): no effect
relocalization of the receptors in endosomes (human α2AAR [3]; α2AAR-RlucII/rGFP-FYVE biosensor): marginal effect at the highest concentrations
analgesia in D79N mutant mice (α2AAR D79N mutant mice): substantially decreases the analgesia
reduction of analgesia in D79N mutant mice (α2AAR D79N mutant mice): > 50%
metabolic stability [9]: remain largely unmodified
oral bioavailability (Pharmacokinetics in mice): fully bio-available
increased potency compared with ‘9087 (human α2AAR [10]; Gi activation): 11 fold
Emax, Gi activation (human α2AAR [10]; Gαi BRET, % of norepinephrine response): 82%
EC50 (human α2AAR [10]; abstract): 4.8 nM
baseline mechanical withdrawal thresholds (naïve (uninjured) mice): did increase the mechanical thresholds

COC1(C2=NCCN2)COc2ccccc2O1 (centres unmarked) [[^3H]RX82,1002]
Kd (human α2C): 0.58 ± 0.11 nM
Kd (murine α2AAR): 1.8 ± 0.61 nM
Kd (human α2AAR [11]): 0.54 ± 0.024 nM
Kd (human α2BAR): 2.3 ± 0.52 nM
